Measurements from ChEMBL document CHEMBL4371053, “A novel tetrazole analogue of resveratrol is a potent anticancer agent” (Bioorg Med Chem Lett, 2019).
Active and inactive are the calls of the source. No cut-off for these calls is given here.

Key:
[1] = system: KM12; assay: Growth inhibition of human KM12 cells incubated for 48 hrs by sulforhodamine B assay; format: functional; conditions: KM12, 48 h
Method in brief: (§1)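 NCI-60 five-dose study at 10⁻⁴, 10⁻⁵, 10⁻⁶, 10⁻⁷ and 10⁻⁸ M, 48 h incubation. Growth determined from sulforhodamine B optical density before and after exposure, relative to vehicle control and time-zero counts. GI₅₀ is the molar concentration giving 50% growth inhibition.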

[2] = system: NCI-H226; assay: Growth inhibition of human NCI-H226 cells incubated for 48 hrs by sulforhodamine B assay; format: functional; conditions: NCI-H226, 48 h
Method in brief: (§2)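 NCI-60 screen: cells were exposed for 48 h to compound or vehicle, and growth was read as sulforhodamine B optical density before and after exposure. In the single-dose test at 10⁻⁵ M, percent growth was taken relative to vehicle control and time-zero cell number. In the five-dose test (10⁻⁴ to 10⁻⁸ M), GI₅₀ was the molar concentration causing 50% growth inhibition.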

[3] = system: NCI-H322M; assay: Growth inhibition of human NCI-H322M cells incubated for 48 hrs by sulforhodamine B assay; format: functional; method in brief: as §2
[4] = system: OVCAR-8; assay: Growth inhibition of human OVCAR8 cells incubated for 48 hrs by sulforhodamine B assay; format: functional; conditions: OVCAR-8, 48 h; method in brief: as §2
[5] = system: NCI-H522; assay: Growth inhibition of human NCI-H522 cells at 10 uM after 48 hrs by sulforhodamine B assay relative to control; format: functional; conditions: NCI-H522, 48 h, values are per cent of control
Method in brief: (§3)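 NCI-60 single-dose screen. Cells exposed to 10⁻⁵ M or to vehicle for 48 h. Growth measured by sulforhodamine B optical density before and after exposure. Reported as percent growth relative to vehicle control and to time-zero cell number; negative values indicate cell kill.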

[6] = system: MDA-MB-468; assay: Growth inhibition of human MDA-MB-468 cells incubated for 48 hrs by sulforhodamine B assay; format: functional; conditions: MDA-MB-468, 48 h; method in brief: as §1
[7] = system: PC-3; assay: Growth inhibition of human PC3 cells incubated for 48 hrs by sulforhodamine B assay; format: functional; conditions: PC-3, 48 h; method in brief: as §1
[8] = system: HOP-62; assay: Growth inhibition of human HOP62 cells incubated for 48 hrs by sulforhodamine B assay; format: functional; conditions: HOP-62, 48 h; method in brief: as §1
[9] = biological target: Tubulin (Homo sapiens) (UniProt P68371+Q9H4B7+P0DPH7+P68366+Q13509+Q71U36+P04350+Q3ZCM7+P07437+P68363+Q9BQE3+Q6PEY2+Q13885+Q9BVA1+Q9BUF5); assay: Inhibition of tubulin (unknown origin) polymerization at 2 uM by immunoblot analysis; format: protein-complex assay
Method in brief: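 Cell-based assay. Cells were treated with compound at 1.0 and 2.0 μM. Polymerized tubulin (pellet) was separated from unpolymerized tubulin (supernatant), and both fractions were immunoblotted with anti-tubulin antibody.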

[10] = system: MDA-MB-435; assay: Growth inhibition of human MDA-MB-435 cells at 10 uM after 48 hrs by sulforhodamine B assay relative to control; format: functional; conditions: MDA-MB-435, 48 h, values are per cent of control; method in brief: as §3
[11] = system: T47D; assay: Growth inhibition of human T47D cells incubated for 48 hrs by sulforhodamine B assay; format: functional; method in brief: as §2
[12] = system: OVCAR-3; assay: Growth inhibition of human OVCAR3 cells incubated for 48 hrs by sulforhodamine B assay; format: functional; conditions: OVCAR-3, 48 h; method in brief: as §1
[13] = system: OVCAR-5; assay: Growth inhibition of human OVCAR5 cells incubated for 48 hrs by sulforhodamine B assay; format: functional; conditions: OVCAR-5, 48 h; method in brief: as §2
[14] = system: NCI-H460; assay: Growth inhibition of human NCI-H460 cells at 10 uM after 48 hrs by sulforhodamine B assay relative to control; format: functional; conditions: NCI-H460, 48 h, values are per cent of control; method in brief: as §3
[15] = system: DU-145; assay: Growth inhibition of human DU145 cells at 10 uM after 48 hrs by sulforhodamine B assay relative to control; format: functional; conditions: DU-145, 48 h, values are per cent of control; method in brief: as §3
[16] = system: NCI-H460; assay: Growth inhibition of human NCI-H460 cells incubated for 48 hrs by sulforhodamine B assay; format: functional; conditions: NCI-H460, 48 h; method in brief: as §2
[17] = system: UACC-257; assay: Growth inhibition of human UACC257 cells incubated for 48 hrs by sulforhodamine B assay; format: functional; conditions: UACC-257, 48 h; method in brief: as §2
[18] = system: U-251; assay: Growth inhibition of human U251 cells incubated for 48 hrs by sulforhodamine B assay; format: functional; conditions: U-251, 48 h
Method in brief: (§4)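 NCI-60 screen run per Rubinstein protocol. Sulforhodamine B optical density was read before and after 48 h exposure to compound or vehicle. The single-dose pass at 10⁻⁵ M reported percent growth relative to vehicle control and time-zero cell number. The five-dose follow-up used 10⁻⁴ to 10⁻⁸ M, giving GI₅₀ as the molar concentration causing 50% growth inhibition.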

[19] = system: Malme-3M; assay: Growth inhibition of human MALME-3M cells incubated for 48 hrs by sulforhodamine B assay; format: functional; method in brief: as §2
[20] = system: TK-10; assay: Growth inhibition of human TK10 cells incubated for 48 hrs by sulforhodamine B assay; format: functional; conditions: TK-10, 48 h; method in brief: as §2
[21] = system: BT-549; assay: Growth inhibition of human BT549 cells incubated for 48 hrs by sulforhodamine B assay; format: functional; conditions: BT-549, 48 h; method in brief: as §2
[22] = system: EKVX; assay: Growth inhibition of human EKVX cells incubated for 48 hrs by sulforhodamine B assay; format: functional; method in brief: as §2
[23] = system: HCT-116; assay: Growth inhibition of human HCT116 cells incubated for 48 hrs by sulforhodamine B assay; format: functional; conditions: HCT-116, 48 h; method in brief: as §1
[24] = system: UACC-62; assay: Growth inhibition of human UACC62 cells incubated for 48 hrs by sulforhodamine B assay; format: functional; conditions: UACC-62, 48 h; method in brief: as §4
[25] = system: SK-MEL-28; assay: Growth inhibition of human SK-MEL-28 cells incubated for 48 hrs by sulforhodamine B assay; format: functional; conditions: SK-MEL-28, 48 h; method in brief: as §1
[26] = system: SN12C; assay: Growth inhibition of human SN12C cells incubated for 48 hrs by sulforhodamine B assay; format: functional; method in brief: as §2
[27] = system: MCF7; assay: Growth inhibition of human MCF7 cells incubated for 48 hrs by sulforhodamine B assay; format: functional; conditions: MCF7, 48 h; method in brief: as §1
[28] = system: CAKI-1; assay: Growth inhibition of human Caki1 cells incubated for 48 hrs by sulforhodamine B assay; format: functional; conditions: CAKI-1, 48 h; method in brief: as §2
[29] = system: SF-539; assay: Growth inhibition of human SF539 cells at 10 uM after 48 hrs by sulforhodamine B assay relative to control; format: functional; conditions: SF-539, 48 h, values are per cent of control; method in brief: as §3
[30] = system: A498; assay: Growth inhibition of human A498 cells incubated for 48 hrs by sulforhodamine B assay; format: functional; conditions: A498, 48 h; method in brief: as §1

SMILES: COc1ccc(/C(=C/c2ccc3ccccc3c2)c2nnn[nH]2)cc1OC
- GI50 [1]: 2.79 µM
- GI50 [2]: > 100 µM
- GI50 [3]: 6.88 µM
- GI50 [4]: 7.1 µM
- growth, % of control at 10 µM [5]: -2.85%
- GI50 [6]: 21.5 µM
- GI50 [7]: 2.36 µM
- GI50 [8]: 2.33 µM
- inhibition [9]: inactive
- growth, % of control at 10 µM [10]: -41%
- GI50 [11]: 28.2 µM
- GI50 [12]: 1.69 µM
- GI50 [13]: 6.08 µM
- growth, % of control at 10 µM [14]: 14.1%
- growth, % of control at 10 µM [15]: 20.9%
- GI50 [16]: 2.81 µM
- GI50 [17]: 56.6 µM
- GI50 [18]: 4.46 µM
- GI50 [19]: 3.08 µM
- GI50 [20]: 18.5 µM
- GI50 [21]: 10.9 µM
- GI50 [22]: 18.2 µM
- GI50 [23]: 2.42 µM
- GI50 [24]: 0.86 µM
- GI50 [25]: 8.07 µM
- GI50 [26]: 9.97 µM
- GI50 [27]: 4.12 µM
- GI50 [28]: 2.24 µM

SMILES: COc1ccc(/C=C(/c2cc(OC)c(OC)c(OC)c2)c2nnn[nH]2)cc1O
- GI50 [1]: < 0.01 µM
- growth, % of control at 10 µM [29]: -1.97%
- growth, % of control at 10 µM [5]: -6.32%
- GI50 [6]: < 0.01 µM
- GI50 [7]: < 0.01 µM
- GI50 [8]: < 0.01 µM
- inhibition [9]: Active
- growth, % of control at 10 µM [10]: -8.4%
- GI50 [12]: < 0.01 µM
- growth, % of control at 10 µM [14]: 2.67%
- growth, % of control at 10 µM [15]: 3.41%
- GI50 [30]: < 0.01 µM
- GI50 [18]: < 0.01 µM
- GI50 [23]: < 0.01 µM
- GI50 [24]: < 0.01 µM
- GI50 [25]: < 0.01 µM
- GI50 [27]: < 0.01 µM
